Measured values from ChEMBL document CHEMBL3774339, “Exploring Selective Inhibition of the First Bromodomain of the Human Bromodomain and Extra-terminal Domain (BET) Proteins” (J Med Chem, 2016).
pEC50, pIC50: −log10 of the molar value.

Experiments:
Jurkat [1] = assay: Antiproliferative activity against human Jurkat cells after 72 hrs by Cell Titer-Glo luminescence assay; format: functional, cell-based
How it was run: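 Jurkat cell viability read across a range of compound concentrations after 72 h incubation at 37 °C. EC50 taken from the dose–response.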

Jurkat [2] = assay: Downregulation of c-Myc in human Jurkat cells assessed as expression level at 50 uM after 24 hrs by Western blot analysis; format: functional
How it was run: (§1)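 Jurkat cells exposed to different compound concentrations in 0.5% DMSO for 24 h. c-Myc detected on blots loaded with 50 μg protein.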

Homo sapiens [3] = species on record: Homo sapiens; assay: Selectivity ratio of IC50 for GST-tagged human BRD2 bromodomain1 to IC50 for GST-tagged human BRD4 bromodomain1
Jurkat [4] = assay: Downregulation of c-Myc in human Jurkat cells assessed as expression level at 1 uM after 24 hrs by Western blot analysis; format: functional; how it was run: as §1
Jurkat [5] = assay: Downregulation of c-Myc in human Jurkat cells assessed as expression level after 24 hrs by Western blot analysis; format: functional, cell-based; how it was run: as §1
[6] = biological target: T1, ATPase family AAA domain-containing protein 2 (Homo sapiens, UniProt Q6PL18); assay: Inhibition of GST-tagged human ATAD2 using H4KAc 5/8/12/16 peptide as substrate incubated overnight by HTRF assay
T1 sequence (Q6PL18 whole entry): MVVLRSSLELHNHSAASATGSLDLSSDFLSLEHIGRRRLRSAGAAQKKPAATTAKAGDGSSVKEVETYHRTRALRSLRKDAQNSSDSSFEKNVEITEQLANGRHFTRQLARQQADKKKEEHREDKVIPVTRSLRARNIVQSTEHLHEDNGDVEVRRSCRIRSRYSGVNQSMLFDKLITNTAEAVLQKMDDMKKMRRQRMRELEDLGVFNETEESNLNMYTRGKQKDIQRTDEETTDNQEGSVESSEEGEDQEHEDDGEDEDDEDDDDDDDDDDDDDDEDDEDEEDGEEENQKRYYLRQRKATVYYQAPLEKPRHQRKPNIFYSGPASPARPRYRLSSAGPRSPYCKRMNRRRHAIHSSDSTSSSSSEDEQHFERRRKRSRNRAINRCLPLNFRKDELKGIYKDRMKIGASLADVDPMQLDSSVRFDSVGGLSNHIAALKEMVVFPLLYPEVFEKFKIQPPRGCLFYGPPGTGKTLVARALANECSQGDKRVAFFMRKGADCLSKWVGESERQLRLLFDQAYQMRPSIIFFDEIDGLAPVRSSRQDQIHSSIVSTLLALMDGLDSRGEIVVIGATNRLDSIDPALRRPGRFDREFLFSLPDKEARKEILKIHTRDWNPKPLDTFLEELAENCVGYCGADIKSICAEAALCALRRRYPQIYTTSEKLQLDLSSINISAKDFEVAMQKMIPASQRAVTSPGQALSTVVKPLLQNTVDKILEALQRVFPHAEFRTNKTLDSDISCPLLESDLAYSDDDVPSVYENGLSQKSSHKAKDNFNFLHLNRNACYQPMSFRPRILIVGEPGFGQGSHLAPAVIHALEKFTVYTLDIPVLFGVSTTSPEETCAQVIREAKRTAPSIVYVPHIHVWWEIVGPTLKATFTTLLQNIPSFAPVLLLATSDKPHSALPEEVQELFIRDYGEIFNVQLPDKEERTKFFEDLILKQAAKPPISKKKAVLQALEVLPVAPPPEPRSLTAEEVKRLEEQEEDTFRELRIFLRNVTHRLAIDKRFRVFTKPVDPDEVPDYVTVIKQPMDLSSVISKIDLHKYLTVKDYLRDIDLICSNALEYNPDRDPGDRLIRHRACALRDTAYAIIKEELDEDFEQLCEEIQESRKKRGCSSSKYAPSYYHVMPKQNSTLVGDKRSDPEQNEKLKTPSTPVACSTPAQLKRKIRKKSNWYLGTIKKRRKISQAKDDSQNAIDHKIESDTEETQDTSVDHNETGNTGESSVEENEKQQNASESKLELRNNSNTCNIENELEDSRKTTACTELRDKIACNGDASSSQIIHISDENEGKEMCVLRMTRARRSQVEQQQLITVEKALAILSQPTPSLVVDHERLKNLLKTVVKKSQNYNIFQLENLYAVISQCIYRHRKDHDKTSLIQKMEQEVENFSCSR

Homo sapiens [7] = species on record: Homo sapiens; assay: Selectivity ratio of IC50 for GST-tagged human BRD3 bromodomain1 to IC50 for GST-tagged human BRD4 bromodomain1
[8] = biological target: Bromodomain testis-specific protein (Homo sapiens, UniProt Q58F21); assay: Inhibition of GST-tagged human BRDT bromodomain1 using H4KAc 5/8/12/16 peptide as substrate incubated overnight by HTRF assay
Homo sapiens [9] = species on record: Homo sapiens; assay: Selectivity ratio of IC50 for GST-tagged human BRDT bromodomain1 to IC50 for GST-tagged human BRD4 bromodomain1
Jurkat [10] = assay: Downregulation of c-Myc in human Jurkat cells assessed as expression level at 10 uM after 24 hrs by Western blot analysis; format: functional; how it was run: as §1
[11] = biological target: Bromodomain-containing protein 4 (Homo sapiens, UniProt O60885); assay: Inhibition of GST-tagged human BRD4 bromodomain1 using H4KAc 5/8/12/16 peptide as substrate incubated overnight by HTRF assay
[12] = biological target: Bromodomain-containing protein 3 (Homo sapiens, UniProt Q15059); assay: Inhibition of human BRD3 bromodomain2 using H4KAc 5/8/12/16 peptide as substrate incubated overnight by HTRF assay
Sequence of Bromodomain-containing protein 3 (Q15059 whole entry): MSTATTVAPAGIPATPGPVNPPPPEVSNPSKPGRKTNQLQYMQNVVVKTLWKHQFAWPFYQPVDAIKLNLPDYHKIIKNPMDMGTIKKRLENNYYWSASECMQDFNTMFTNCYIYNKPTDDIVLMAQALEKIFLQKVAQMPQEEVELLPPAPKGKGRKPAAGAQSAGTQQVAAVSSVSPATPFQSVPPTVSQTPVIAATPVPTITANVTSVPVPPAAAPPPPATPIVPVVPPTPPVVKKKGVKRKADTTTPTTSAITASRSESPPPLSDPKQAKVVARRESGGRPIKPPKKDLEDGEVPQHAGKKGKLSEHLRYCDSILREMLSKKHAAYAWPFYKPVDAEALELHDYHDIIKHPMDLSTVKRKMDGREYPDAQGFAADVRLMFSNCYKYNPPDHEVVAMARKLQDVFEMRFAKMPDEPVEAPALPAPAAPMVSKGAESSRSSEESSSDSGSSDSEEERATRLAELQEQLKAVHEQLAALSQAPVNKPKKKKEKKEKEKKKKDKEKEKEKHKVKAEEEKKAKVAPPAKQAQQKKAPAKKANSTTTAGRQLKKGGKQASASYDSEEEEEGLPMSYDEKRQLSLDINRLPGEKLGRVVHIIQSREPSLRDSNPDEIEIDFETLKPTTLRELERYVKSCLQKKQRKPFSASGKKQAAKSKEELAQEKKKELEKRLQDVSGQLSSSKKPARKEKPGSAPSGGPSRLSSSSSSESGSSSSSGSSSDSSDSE

For `CCCCc1c(C)nc2nc(SCc3nc4c(c(=O)[nH]c(=O)n4CCCC)n3CC)nn2c1C`, the Activity (Jurkat [1]) was “Dose-dependent effect”, the pEC50 (Jurkat [1]) was 4.57 and the Activity (Jurkat [2]) was 3%. The Ratio IC50 (Homo sapiens [3]) was > 10, the Activity (Jurkat [4]) was 62% and the Activity (Jurkat [5]) was “Dose-dependent effect”. The pIC50 [6] was < 4.00, the Ratio IC50 (Homo sapiens [7]) was > 10 and the pIC50 [8] was < 4.00. For the same compound, the Ratio IC50 (Homo sapiens [9]) was > 10 and the Activity (Jurkat [10]) was 98%.
In the case of `CCn1c(CSc2n[nH]c(N)n2)nc2c1c(=O)[nH]c(=O)n2Cc1ccc(Cl)cc1`, the pIC50 [8] was < 4.00.
With `CCCCn1c(=O)[nH]c(=O)c2c1nc(CSc1n[nH]c(N)n1)n2CC` the pIC50 [11] was < 4.30.
`CCn1cnc2c1c(=O)[nH]c(=O)n2Cc1ccc(Cl)cc1` showed a pIC50 [12] of 5.74.
